# From ChEMBL document CHEMBL4689842, “EUbOPEN Chemogenomics Library wave 1” (2021)
# System: Fibroblast
# Assay: Multiplex assay against human fibroblast
# Type: toxicity, cell-based
# In short: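 Compound was added to live cells that had been stained at seeding with Hoechst33342, BioTracker Green Microtubule Cytoskeleton Dye, MitoTracker Red and Annexin V Alexa Fluor 680, and imaging followed on a CQ1 microscope at 37°C and 5% CO2. CellPathfinder machine-learning gating divided cells into Hoechst high-intensity objects or normal cells, normal cells into healthy, pyknosed or fragmented nuclei, and pyknosed cells into mitotic or apoptotic. Tubulin, mitochondrial-mass and membrane-permeability phenotypes are per cents of healthy-nucleus cells.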
# [1] = 12 h, 1 µM, compound concentration 1 uM, replicate 1
# [2] = 12 h, 1 µM, compound concentration 1 uM, replicate 2
# [3] = 12 h, 10 µM, compound concentration 10 uM, replicate 1
# [4] = 12 h, 10 µM, compound concentration 10 uM, replicate 2
# [5] = 24 h, 1 µM, compound concentration 1 uM, replicate 1
# [6] = 24 h, 1 µM, compound concentration 1 uM, replicate 2
# [7] = 24 h, 10 µM, compound concentration 10 uM, replicate 1
# [8] = 24 h, 10 µM, compound concentration 10 uM, replicate 2
# [9] = 48 h, 1 µM, compound concentration 1 uM, replicate 1
# [10] = 48 h, 1 µM, compound concentration 1 uM, replicate 2
# [11] = 48 h, 10 µM, compound concentration 10 uM, replicate 1
# [12] = 48 h, 10 µM, compound concentration 10 uM, replicate 2
smiles,measurement,setting,value
Cc1cn(-c2cc(NC(=O)c3ccc(C)c(Nc4nccc(-c5cccnc5)n4)c3)cc(C(F)(F)F)c2)cn1 [NILOTINIB],Population Apoptotic (%),[1],62%
same,Population Fragmented Nuclei (%),[1],36%
same,Population Healthy Nuclei (%),[1],29%
same,Population Hoechst High Intensity Objects (%),[1],8%
same,Population Membrane Permeable-Phenotype (%),[1],16%
same,Population Mitochondria Different-Phenotype (%),[1],20%
same,Population Mitotic Cells (%),[1],37%
same,Population Normal (%),[1],91%
same,Population Pyknosed Nuclei (%),[1],34%
same,Population Tubulin-Different-Phenotype (%),[1],83%
same,Total Cell Count,[1],160
same,Population Apoptotic (%),[2],25%
same,Population Fragmented Nuclei (%),[2],1%
same,Population Healthy Nuclei (%),[2],86%
same,Population Membrane Permeable-Phenotype (%),[2],1%
same,Population Mitochondria Different-Phenotype (%),[2],18%
same,Population Mitotic Cells (%),[2],75%
same,Population Pyknosed Nuclei (%),[2],11%
same,Population Tubulin-Different-Phenotype (%),[2],10%
same,Total Cell Count,[2],66
same,Population Apoptotic (%),[3],78%
same,Population Fragmented Nuclei (%),[3],42%
same,Population Healthy Nuclei (%),[3],46%
same,Population Hoechst High Intensity Objects (%),[3],44%
same,Population Membrane Permeable-Phenotype (%),[3],4%
same,Population Mitochondria Different-Phenotype (%),[3],0%
same,Population Mitotic Cells (%),[3],21%
same,Population Normal (%),[3],55%
same,Population Pyknosed Nuclei (%),[3],10%
same,Population Tubulin-Different-Phenotype (%),[3],2%
same,Total Cell Count,[3],2441
same,Population Apoptotic (%),[4],33%
same,Population Fragmented Nuclei (%),[4],18%
same,Population Healthy Nuclei (%),[4],72%
same,Population Hoechst High Intensity Objects (%),[4],7%
same,Population Mitochondria Different-Phenotype (%),[4],61%
same,Population Mitotic Cells (%),[4],66%
same,Population Normal (%),[4],92%
same,Population Pyknosed Nuclei (%),[4],9%
same,Population Tubulin-Different-Phenotype (%),[4],63%
same,Total Cell Count,[4],73
same,Population Apoptotic (%),[5],56%
same,Population Fragmented Nuclei (%),[5],32%
same,Population Healthy Nuclei (%),[5],29%
same,Population Hoechst High Intensity Objects (%),[5],13%
same,Population Membrane Permeable-Phenotype (%),[5],17%
same,Population Mitochondria Different-Phenotype (%),[5],32%
same,Population Mitotic Cells (%),[5],43%
same,Population Normal (%),[5],86%
same,Population Pyknosed Nuclei (%),[5],38%
same,Population Tubulin-Different-Phenotype (%),[5],92%
same,Total Cell Count,[5],159
same,Population Apoptotic (%),[6],40%
same,Population Fragmented Nuclei (%),[6],14%
same,Population Healthy Nuclei (%),[6],79%
same,Population Hoechst High Intensity Objects (%),[6],5%
same,Population Membrane Permeable-Phenotype (%),[6],2%
same,Population Mitochondria Different-Phenotype (%),[6],20%
same,Population Mitotic Cells (%),[6],60%
same,Population Normal (%),[6],94%
same,Population Pyknosed Nuclei (%),[6],5%
same,Population Tubulin-Different-Phenotype (%),[6],12%
same,Total Cell Count,[6],67
same,Population Apoptotic (%),[7],77%
same,Population Fragmented Nuclei (%),[7],45%
same,Population Healthy Nuclei (%),[7],45%
same,Population Hoechst High Intensity Objects (%),[7],50%
same,Population Membrane Permeable-Phenotype (%),[7],3%
same,Population Mitochondria Different-Phenotype (%),[7],0%
same,Population Mitotic Cells (%),[7],22%
same,Population Normal (%),[7],49%
same,Population Pyknosed Nuclei (%),[7],9%
same,Population Tubulin-Different-Phenotype (%),[7],2%
same,Total Cell Count,[7],2873
same,Population Apoptotic (%),[8],0%
same,Population Fragmented Nuclei (%),[8],12%
same,Population Healthy Nuclei (%),[8],83%
same,Population Hoechst High Intensity Objects (%),[8],2%
same,Population Membrane Permeable-Phenotype (%),[8],1%
same,Population Mitochondria Different-Phenotype (%),[8],42%
same,Population Mitotic Cells (%),[8],100%
same,Population Normal (%),[8],97%
same,Population Pyknosed Nuclei (%),[8],4%
same,Population Tubulin-Different-Phenotype (%),[8],30%
same,Total Cell Count,[8],93
same,Population Apoptotic (%),[9],67%
same,Population Fragmented Nuclei (%),[9],32%
same,Population Healthy Nuclei (%),[9],40%
same,Population Hoechst High Intensity Objects (%),[9],16%
same,Population Membrane Permeable-Phenotype (%),[9],10%
same,Population Mitochondria Different-Phenotype (%),[9],29%
same,Population Mitotic Cells (%),[9],32%
same,Population Normal (%),[9],83%
same,Population Pyknosed Nuclei (%),[9],26%
same,Population Tubulin-Different-Phenotype (%),[9],72%
same,Total Cell Count,[9],138
same,Population Apoptotic (%),[10],100%
same,Population Fragmented Nuclei (%),[10],19%
same,Population Healthy Nuclei (%),[10],79%
same,Population Hoechst High Intensity Objects (%),[10],11%
same,Population Membrane Permeable-Phenotype (%),[10],5%
same,Population Mitochondria Different-Phenotype (%),[10],2%
same,Population Mitotic Cells (%),[10],0%
same,Population Normal (%),[10],89%
same,Population Pyknosed Nuclei (%),[10],1%
same,Population Tubulin-Different-Phenotype (%),[10],5%
same,Total Cell Count,[10],100
same,Population Apoptotic (%),[11],47%
same,Population Fragmented Nuclei (%),[11],45%
same,Population Healthy Nuclei (%),[11],43%
same,Population Hoechst High Intensity Objects (%),[11],61%
same,Population Membrane Permeable-Phenotype (%),[11],4%
same,Population Mitochondria Different-Phenotype (%),[11],0%
same,Population Mitotic Cells (%),[11],52%
same,Population Normal (%),[11],38%
same,Population Pyknosed Nuclei (%),[11],10%
same,Population Tubulin-Different-Phenotype (%),[11],2%
same,Total Cell Count,[11],2935
same,Population Apoptotic (%),[12],100%
same,Population Fragmented Nuclei (%),[12],28%
same,Population Healthy Nuclei (%),[12],65%
same,Population Hoechst High Intensity Objects (%),[12],25%
same,Population Membrane Permeable-Phenotype (%),[12],15%
same,Population Mitochondria Different-Phenotype (%),[12],9%
same,Population Mitotic Cells (%),[12],0%
same,Population Normal (%),[12],74%
same,Population Pyknosed Nuclei (%),[12],6%
same,Population Tubulin-Different-Phenotype (%),[12],81%
same,Total Cell Count,[12],66
COc1cccc2cc(-c3nc([C@H]4CC[C@H](C(=O)O)CC4)n4ncnc(N)c34)[nH]c12 [OSI-027],Population Apoptotic (%),[1],58%
same,Population Fragmented Nuclei (%),[1],47%
same,Population Healthy Nuclei (%),[1],40%
same,Population Hoechst High Intensity Objects (%),[1],28%
same,Population Membrane Permeable-Phenotype (%),[1],5%
same,Population Mitochondria Different-Phenotype (%),[1],0%
same,Population Mitotic Cells (%),[1],41%
same,Population Normal (%),[1],71%
same,Population Pyknosed Nuclei (%),[1],11%
same,Population Tubulin-Different-Phenotype (%),[1],7%
same,Total Cell Count,[1],382
same,Population Apoptotic (%),[2],57%
same,Population Fragmented Nuclei (%),[2],68%
same,Population Healthy Nuclei (%),[2],22%
same,Population Hoechst High Intensity Objects (%),[2],26%
same,Population Membrane Permeable-Phenotype (%),[2],25%
same,Population Mitochondria Different-Phenotype (%),[2],18%
same,Population Mitotic Cells (%),[2],42%
same,Population Normal (%),[2],73%
same,Population Pyknosed Nuclei (%),[2],9%
same,Population Tubulin-Different-Phenotype (%),[2],31%
same,Total Cell Count,[2],98
same,Population Apoptotic (%),[3],72%
same,Population Fragmented Nuclei (%),[3],28%
same,Population Healthy Nuclei (%),[3],56%
same,Population Hoechst High Intensity Objects (%),[3],12%
same,Population Membrane Permeable-Phenotype (%),[3],2%
same,Population Mitochondria Different-Phenotype (%),[3],2%
same,Population Mitotic Cells (%),[3],27%
same,Population Normal (%),[3],87%
same,Population Pyknosed Nuclei (%),[3],14%
same,Population Tubulin-Different-Phenotype (%),[3],0%
same,Total Cell Count,[3],281
same,Population Apoptotic (%),[4],20%
same,Population Fragmented Nuclei (%),[4],65%
same,Population Healthy Nuclei (%),[4],26%
same,Population Hoechst High Intensity Objects (%),[4],31%
same,Population Membrane Permeable-Phenotype (%),[4],18%
same,Population Mitochondria Different-Phenotype (%),[4],12%
same,Population Mitotic Cells (%),[4],80%
same,Population Normal (%),[4],68%
same,Population Pyknosed Nuclei (%),[4],8%
same,Population Tubulin-Different-Phenotype (%),[4],6%
same,Total Cell Count,[4],88
same,Population Apoptotic (%),[5],53%
same,Population Fragmented Nuclei (%),[5],36%
same,Population Healthy Nuclei (%),[5],50%
same,Population Hoechst High Intensity Objects (%),[5],33%
same,Population Membrane Permeable-Phenotype (%),[5],7%
same,Population Mitochondria Different-Phenotype (%),[5],1%
same,Population Mitotic Cells (%),[5],46%
same,Population Normal (%),[5],66%
same,Population Pyknosed Nuclei (%),[5],12%
same,Population Tubulin-Different-Phenotype (%),[5],5%
same,Total Cell Count,[5],302
same,Population Apoptotic (%),[6],16%
same,Population Fragmented Nuclei (%),[6],68%
same,Population Healthy Nuclei (%),[6],22%
same,Population Hoechst High Intensity Objects (%),[6],34%
same,Population Membrane Permeable-Phenotype (%),[6],6%
same,Population Mitochondria Different-Phenotype (%),[6],13%
same,Population Mitotic Cells (%),[6],83%
same,Population Normal (%),[6],65%
same,Population Pyknosed Nuclei (%),[6],8%
same,Population Tubulin-Different-Phenotype (%),[6],13%
same,Total Cell Count,[6],103
same,Population Apoptotic (%),[7],75%
same,Population Fragmented Nuclei (%),[7],23%
same,Population Healthy Nuclei (%),[7],64%
same,Population Hoechst High Intensity Objects (%),[7],17%
same,Population Membrane Permeable-Phenotype (%),[7],6%
same,Population Mitochondria Different-Phenotype (%),[7],0%
same,Population Mitotic Cells (%),[7],24%
same,Population Normal (%),[7],82%
same,Population Pyknosed Nuclei (%),[7],12%
same,Population Tubulin-Different-Phenotype (%),[7],0%
same,Total Cell Count,[7],282
same,Population Apoptotic (%),[8],33%
same,Population Fragmented Nuclei (%),[8],60%
same,Population Healthy Nuclei (%),[8],34%
same,Population Hoechst High Intensity Objects (%),[8],33%
same,Population Membrane Permeable-Phenotype (%),[8],17%
same,Population Mitochondria Different-Phenotype (%),[8],11%
same,Population Mitotic Cells (%),[8],66%
same,Population Normal (%),[8],66%
same,Population Pyknosed Nuclei (%),[8],6%
same,Population Tubulin-Different-Phenotype (%),[8],11%
same,Total Cell Count,[8],75
